Sampled rows, rich in hits. Any-hit rate of the full collection: about 3%.
Apaf1 inhib = human Apaf-1 inhibition. O14727. reconstituted apoptosome caspase-3 activity, DEVD-Rh110 fluorescence. inhibition, % at 20 µM. hit rate 0.71% among 330,000. AID 489030; active = inhibition of at least 40% at 20 µM;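 also: plate controls were DMSO wells for no effect and DEVD-CHO caspase inhibitor wells for full effect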
Target sequence (O14727 whole entry, looked up): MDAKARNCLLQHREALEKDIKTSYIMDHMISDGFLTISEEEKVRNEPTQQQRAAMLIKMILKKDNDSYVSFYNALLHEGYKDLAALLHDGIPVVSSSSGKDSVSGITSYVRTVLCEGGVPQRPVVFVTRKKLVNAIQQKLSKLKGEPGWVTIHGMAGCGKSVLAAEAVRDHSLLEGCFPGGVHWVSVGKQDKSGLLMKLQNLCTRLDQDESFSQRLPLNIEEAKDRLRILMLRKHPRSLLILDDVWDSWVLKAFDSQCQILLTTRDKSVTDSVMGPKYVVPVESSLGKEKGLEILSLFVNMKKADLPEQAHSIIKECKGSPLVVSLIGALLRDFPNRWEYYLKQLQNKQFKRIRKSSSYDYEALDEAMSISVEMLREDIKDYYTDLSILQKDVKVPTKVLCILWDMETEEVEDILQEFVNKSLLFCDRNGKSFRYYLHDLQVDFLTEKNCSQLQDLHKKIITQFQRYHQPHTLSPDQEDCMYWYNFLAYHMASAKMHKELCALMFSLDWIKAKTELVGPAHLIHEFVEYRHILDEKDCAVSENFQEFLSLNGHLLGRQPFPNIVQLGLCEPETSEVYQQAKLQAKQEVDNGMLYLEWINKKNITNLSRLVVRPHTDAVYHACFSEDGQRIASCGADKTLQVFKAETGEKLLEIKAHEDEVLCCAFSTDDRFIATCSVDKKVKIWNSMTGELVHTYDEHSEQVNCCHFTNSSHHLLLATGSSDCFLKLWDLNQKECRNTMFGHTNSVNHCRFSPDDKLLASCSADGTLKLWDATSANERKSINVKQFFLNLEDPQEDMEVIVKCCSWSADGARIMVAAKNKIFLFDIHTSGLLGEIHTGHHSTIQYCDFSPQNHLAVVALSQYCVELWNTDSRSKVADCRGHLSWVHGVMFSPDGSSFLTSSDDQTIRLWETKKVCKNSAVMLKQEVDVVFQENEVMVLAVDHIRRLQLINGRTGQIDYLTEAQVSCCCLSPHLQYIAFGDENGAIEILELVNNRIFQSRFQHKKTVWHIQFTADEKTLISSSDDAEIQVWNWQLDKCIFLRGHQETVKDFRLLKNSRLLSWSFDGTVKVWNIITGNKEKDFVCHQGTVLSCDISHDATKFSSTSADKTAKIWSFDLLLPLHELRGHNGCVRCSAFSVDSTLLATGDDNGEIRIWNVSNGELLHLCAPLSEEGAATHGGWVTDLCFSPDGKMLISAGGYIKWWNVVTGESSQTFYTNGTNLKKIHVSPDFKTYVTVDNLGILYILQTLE
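detection = Rh110 fluorescence intensity | test system = biochemical Apaf-1 apoptosome reconstitution | also added = cytochrome c and DEVD-Rh110 substrate | schedule = 30 min plus 50 min, RT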
SENP8 block-1 = SENP8 protease inhibition | AID 2540 | purified SENP8, Z-RLRGG-aminoluciferin cleavage, luminescence | inhibition, % at 10 µM | Q96LD8 | hit rate 1.2% among 330,000; in the data active = inhibition above about 50%
SENP8 block-2 = blocks human SENP8 cleavage of Nedd8 substrate; Q96LD8; recombinant SENP8, Nedd8 substrate fluorescence; inhibition, % at 20 µM; hit rate 0.64% among 360,000; AID 602440; in the data active = inhibition mostly above about 40%, no sharp cut-off; inactive = mostly below about 27%
SENP7 block = blocks the human protease SENP7; recombinant SENP7, Z-RLRGG-aminoluciferin luminescence, 40 min; inhibition, % at 5 µM; hit rate 1.5% among 330,000; AID 434973;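 active = inhibition above about 50% at the single test dose, limit read from the data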;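 also: plate controls were DMSO with enzyme for no effect and no enzyme buffer wells for full effect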
UBC13 inh = human UBC13 polyubiquitination inhibition; P61088; UBC13 polyubiquitin chain formation, TR-FRET; inhibition, % at 20 µM; hit rate 0.47% among 330,000; AID 485273; in the data active = inhibition above about 45%, passing the limit was not always enough
SENP6 inh = SENP6 protease inhibition; AID 2599; hit rate 1.8% among 330,000; Q9GZR1; Recombinant SENP6 catalytic domain, aminoluciferin luminescence; inhibition, % at 10 µM;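 active = inhibition above about 50% at the single tested dose, limit read from the data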;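 also: plate controls were DMSO wells with enzyme for no effect and DMSO wells lacking enzyme for full effect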
Casp3 counter = counter-screen for UBC13 inhibitors: human caspase-3 inhibition. shares compounds with UBC13 inh. AID 488856. hit rate 4% among 1,400. Recombinant caspase-3, Caspase-Glo 3/7 luminescence, 60 min. inhibition, % at 20 µM;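 active = mean inhibition across replicates above about 26%, limit read from the data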;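 also: plate controls were DMSO with caspase-3 for no effect and DMSO wells lacking enzyme for full effect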
UBC13 conf = confirmation of human UBC13 polyubiquitin inhibitors. shares compounds with UBC13 inh. UBC13 polyubiquitination, TR-FRET, biochemical. inhibition, % at 10 µM. hit rate 68% among 1,400. AID 488859; in the data active = inhibition above about 45%
* hit, by the source's call; i = inactive; u = inconclusive; x = no result given.

SMILES	Apaf1 inhib	SENP8 block-1	SENP8 block-2	SENP7 block	UBC13 inh	SENP6 inh	Casp3 counter	UBC13 conf
COc1cccc(-c2nc3ccccc3c(=O)o2)c1	2	-16	13	29	6	38	x	x
CCOc1ccc(NC(=S)Nc2ccccc2C2CC2)cc1	-2	-11	5	-1	-11	-9	x	x
OC(c1cccnc1)c1nc(-c2cccc(F)c2)cs1 (centres undefined)	x	x	2	x	x	x	x	x
O=C(COC(=O)c1cccc2c1C(=O)c1ccccc1C2=O)NC1CCCCC1	20	-7	20	-7	-24	28	x	x
CSc1ccccc1C(=O)Nc1ccc2c(c1)OCCO2	12	-20	22	18	-9	12	x	x
CC[C@@H](C)[C@@H]1CN([C@@H](CN2CCC[C@H]2CN2C(N)=NC[C@H]2CC(C)C)C(C)C)C(=N)N1CCCC1CCCC1	39	6	10	3	66*	-19	3	58*
CC(=O)c1sc(NC(=O)c2cccnc2Cl)nc1C	4	-5	12	3	-8	-11	x	x
COc1ccc(-c2sc3ccc(OC)cc3c2C#Cc2cncn2C)cc1	16	-1	i	9	48*	0	-2	40
Cc1ccc(C(O)c2ncc(-c3cccc(C(F)(F)F)c3)[nH]2)cc1F (centres undefined)	x	x	13	x	x	x	x	x
COc1ccccc1NC(=O)C(=O)c1cn(CC(=O)N2CCCC2)c2ccccc12	18	16	-6	38	-8	39	x	x
Cc1ccc(C(=Cc2ccc([N+](=O)[O-])cc2)C(=O)O)cc1	x	x	28	x	x	x	x	x
CCN(CC)CCOC(=O)c1ccc(N/C=C(/C#N)c2nc(-c3ccc(OC)cc3)cs2)cc1	35	4	-13	2	96*	-23	0	130*
C[C@]12CCC(=O)C=C1C=C[C@@H]1[C@@H]2CC[C@@]2(C)[C@H]1CC[C@@]21CCC(=O)O1	2	0	18	-4	76*	9	-1	8
O=C(Nc1cccnc1)c1sc(Nc2ccccc2)nc1-c1ccccc1	9	-2	-431	0	48*	-4	-2	11
CC1CCCCN1CCNC(=O)c1cc2c(=O)n(C)c3ccccc3c2n1C (centres undefined)	15	-1	-127	2	46*	12	2	46*
Nc1nc(N)nc(-c2cc(C(F)(F)F)ccc2Cl)n1	5	-5	3	6	51*	-7	0	-1
Cc1ccc(-c2nnc3c(C(F)(F)F)nc4ccccc4n23)cc1	1	6	i	1	52*	-17	-4	u
O=C(Nc1ccc2nn(-c3ccccc3)nc2c1)c1cccnc1	15	-13	-138	2	0	-22	x	x
CCCC(=O)N(CCN1CCOCC1)c1nc2c(C)cccc2s1	14	-9	5	18	69*	7	-5	73*
Cc1cccn2c(=O)c3cc(C(=O)NC4CCCC4)c(=N)n(Cc4ccc(F)cc4)c3nc12	26	1	-326	1	14	-4	x	x
Cc1nc2nc(C)c(C)nc2nc1C	x	x	-34	x	x	x	x	x
O=C(N/N=C/c1ccccn1)c1cc(-c2ccccc2Cl)n[nH]1	-2	7	12	6	47*	3	-2	42
CC(=O)Nc1ccc(Nc2cc(N3CCOCC3)c3nonc3c2[N+](=O)[O-])cc1	10	-2	15	9	-28	7	x	x
CN1CCCC(C)(C(=O)Nc2ccc(-n3cccc3)cc2)C1 (centres undefined)	x	x	8	x	x	x	x	x
Cc1cc2nc(-c3nnnn3-c3c(C)cccc3C)c(=O)[nH]c2cc1C	x	x	-384	x	x	x	x	x
SMILES	Apaf1 inhib	SENP8 block-1	SENP8 block-2	SENP7 block	UBC13 inh	SENP6 inh	Casp3 counter	UBC13 conf
COc1cccc(C(NC(C)=O)c2nc(-c3ccc4ccccc4c3)cs2)c1 (centres undefined)	x	x	5	x	x	x	x	x
C#CCOCCOCCOCCNc1nc(N2CCN(C(=O)C(Cc3ccc(O)cc3)n3cc(C(N)C(C)CC)nn3)CC2)nc(N2CCN(C(=O)C(Cc3ccc(O)cc3)n3cc(C(N)C(C)CC)nn3)CC2)n1 (centres undefined)	6	-5	9	4	49*	0	0	23
COc1cc(NC(=S)NCCN2CCOCC2)cc(OC)c1OC	4	2	-2	-5	61*	-2	4	-5
CCN(CC)CCNC(=O)c1cc2c(=O)n(C)c3ccccc3c2s1	2	-3	-279	-3	55*	-8	1	62*
CN(C)c1ccc(NC(=O)CN2CCC(NC(=O)C3CCCCC3)CC2)cc1	-5	-2	0	-7	64*	-29	-2	82*
CCCN(CCC)CCCNC(=O)c1cc2c(=O)n(CC)c3ccccc3c2s1	6	7	-270	10	47*	-32	-4	35
CN1CCc2c(sc3c2C(=O)NC(c2cccc(OC(=O)c4cccs4)c2)N3)C1 (centres undefined)	22	0	-364	7	0	20	x	x
CCCCN1C(=N)N([C@@H](CCC)CN2CCC[C@H]2CN2C(N)=NC[C@@H]2Cc2ccccc2)C[C@H]1Cc1ccccc1	34	2	21	-8	54*	6	-4	36
Cc1ccc(Nc2nc(NCc3ccco3)c3ccccc3n2)cc1	35	1	-413	5	51*	10	8	93*
COc1ccc(CN2C(=O)C(CC(=O)NCCc3ccccn3)CC(C(=O)N3CCCCCC3)=C2C)cc1 (centres undefined)	x	x	7	x	x	x	x	x
COc1ccc(-c2noc(CCC(=O)NCC3CCN(Cc4cccc(C)c4)CC3)n2)cc1	6	-8	18	-11	54*	-17	3	49*
CC(=O)c1cccc(NC(=O)c2ccc(NS(C)(=O)=O)cc2)c1	0	-2	28	-1	3	7	x	x
NC1=NC[C@H](c2ccccc2)N1CCCCC1CCCCC1	37	0	21	-4	79*	-7	-3	72*
COc1cccc(S(=O)(=O)N(C)C[C@H]2OCc3cnnn3CCCC(=O)N([C@H](C)CO)C[C@H]2C)c1	x	x	6	x	x	x	x	x
COC(=O)c1ccc(C(=O)N2CCCC(C)(C(=O)NS(=O)(=O)C3CC3)C2)cc1 (centres undefined)	x	x	17	x	x	x	x	x
Cc1ccccc1-c1nc2ccccc2c(=O)o1	x	x	-30	x	x	x	x	x
C=C(C)CNC(=S)N=Nc1c(O)[nH]c2ccc([N+](=O)[O-])cc12	-11	-1	24	1	49*	8	1	47*
Cc1ccc(-c2nn(-c3ccccc3)cc2CSC(=N)N)cc1	25	-10	16	-10	45*	-15	1	48*

Source: PubChem
